Data taken from the RNAGym collection of RNA variant scans (doi:10.1126/science.aae0568).
Variants at the floor of the assay were thinned out.

B1: tRNA (parent)
chain: GUUCCGUUGGCGUAAUGGUAACGCGUCUCCCUCCUAAGGAGAAGACUGCGGGUUCGAGUCCCGUACGGAACG

Variants of: B1
Experiment: yeast fitness relative to wild type (ratio to wild type); higher = fitter; tRNA-Arg(CCU), competitive growth, 37 C, YPD
Summary of the method: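 For this measurement, the tRNA-Arg(CCU) gene was varied by chemical synthesis at a 3% per-site mutation rate across 69 sites, and each variant was placed at the native genomic locus in Saccharomyces cerevisiae. The pooled strains went through a 24-hour competition in YPD at 37°C in six parallel replicates, with amplicons from start and end populations read by 100-nucleotide paired-end sequencing. Darwinian fitness relative to wild type followed from the change in each genotype's frequency. Genotypes needed ≥ 100 starting reads, and estimates < 0.5 were set to 0.5.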

Row | Variant | yeast fitness
1 | G23A A42U C61A | ≤ 0.5
2 | G6A A45G A70U | 0.775
3 | A15U A42G | 0.746
4 | U28A A42U | 0.812
5 | G9A A14G A20C A42C | ≤ 0.5
6 | C24U U32A G38A A57U G68U | ≤ 0.5
7 | A15G C30G G39C | ≤ 0.5
8 | C22A C27G G41A C62A | 0.655
9 | C4U C5A A36C A42G G52A | 0.578
10 | G10A A21U C31G | ≤ 0.5
11 | G6A G25A A45U C62A | ≤ 0.5
12 | C11U A20U C24U C30U C33A U54A C61G | ≤ 0.5
13 | A15C A36U G39A | ≤ 0.5
14 | A20C G39C C49U | ≤ 0.5
15 | C5G A36U G41A A65U | 0.549
16 | C4A G10C A57U | ≤ 0.5
17 | G9A C31G | 0.819
18 | G39A G44A G50A G63C | ≤ 0.5
19 | G10A C49A G67A | ≤ 0.5
20 | C5G A15G U16A A20G U28A C30A C33A A36U U47C A69C | ≤ 0.5
21 | C5U G9A G39A G48A A57U | ≤ 0.5

Row | Variant | yeast fitness
22 | U16G C66U A69C | 0.728
23 | U32C A40U C55G A70C | ≤ 0.5
24 | A21U C22G C66U | 0.568
25 | G9A C22G U28A C31G C55A G68C | ≤ 0.5
26 | C46U U59G | 0.962
27 | A45U C49G | 0.872
28 | C31U C60A G67A | ≤ 0.5
29 | A21G C29U A36U A43U C62A | 0.559
30 | C4U U26G C62G | ≤ 0.5
31 | U3A C5A G6C A37C A45U G68C | ≤ 0.5
32 | C4U C5G C29G C31G A37U C66A | ≤ 0.5
33 | U2G A20U C29A G39A A45C | 0.586
34 | U2A C49A C61G | 0.505
35 | C22U C29A C55G A65U G67A | 0.578
36 | A43C G56A | 0.949
37 | A14C C34A G48C | ≤ 0.5
38 | C11A A70U | 0.581
39 | C4U A37U A43U | ≤ 0.5
40 | U13G C49G | 0.823
41 | U13G A42C U47A G67C | ≤ 0.5
42 | G6A C24U C46U | 0.764

Row | Variant | yeast fitness
43 | A15G A42U A57C | 0.532
44 | C33A A37U C62A | 0.503
45 | A43C C62A A69C | 0.633
46 | C4A C22A | 0.706
47 | G6C U7A C29A G51C | ≤ 0.5
48 | C4A C31G A40U A65U G68C | 0.595
49 | C22U G25A U26G C62U A65U | 0.51
50 | U8C G9A U13A A15G A37U | 0.549
51 | U7G C27G C30A C62G | ≤ 0.5
52 | C22U G23C G52C | ≤ 0.5
53 | A36G C66G | 0.689
54 | C5A C22U U35C C49U C66U | ≤ 0.5
55 | A14G U19A C27G U28A C34A A36G A43G | 0.608
56 | C4A U32C C46G C62A | ≤ 0.5
57 | G12C C55G | 0.608
58 | C4A G10A A21G C22G A65G | ≤ 0.5
59 | U2A C11U G18C C31U A42G C62U | ≤ 0.5
60 | C29G U53C U54G | 0.509
61 | G41A G52U U64A G68A | 0.622
62 | A14C A20C G67A | ≤ 0.5
63 | C5U G23C U32C A42G U54A | ≤ 0.5

Row | Variant | yeast fitness
64 | U2A G6C A21G U32C U59G C66U A70C | ≤ 0.5
65 | C30A A36C | 0.579
66 | C31U G68A A69G | 0.702
67 | C22G U35C A57C | 0.61
68 | C34U G63A | 0.624
69 | C55U C61A G68A | ≤ 0.5
70 | G12U A36G | 0.758
71 | C27U G58A G63A | 0.53
72 | G9C A40U A70U | ≤ 0.5
73 | U8C C46U G51C | ≤ 0.5
74 | C29U G68C | 0.898
75 | A14U U16A C27G A40U A57U C66A | ≤ 0.5
76 | C11G C29A | 0.518
77 | C30A G50U | 0.816
78 | A15C G51C C61U | ≤ 0.5
79 | C5U C31U G50A C55G | 0.57
80 | C22A C24U C30U C31G | 0.531
81 | C11U C30U C66A | ≤ 0.5
82 | C4U U16G C66G | ≤ 0.5
83 | C4G C29G G58A | 0.53
84 | G25C U53A C55U | ≤ 0.5
